These results are taken from ChEMBL document CHEMBL1255544, “Synthesis and evaluation of novel chloropyrrole molecules designed by molecular hybridization of common pharmacophores as potential antimicrobial agents” (2010).

In brackets after ≈: the same amount, converted by molar mass. Activity calls are given as the source filed them.

Test [1] has as its system Pseudomonas aeruginosa. The test can be described thus: Antimicrobial activity against Pseudomonas aeruginosa ATCC 27853 at 100 ug/ml after 24 hrs by broth dilution method. In kind it is functional, organism-based. (Broth dilution looks for growth in wells or tubes with falling amounts of substance.)
For test [2], the system named is Staphylococcus aureus. The test is described as follows: Antimicrobial activity against Staphylococcus aureus ATCC 25923 after 24 hrs by broth dilution method. The test is classed as functional. Conditions: ATCC 25923, 24 h. In a few lines: (§1)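 MIC by broth dilution: the lowest concentration (highest dilution) that arrested bacterial or fungal growth. Strains were E. coli ATCC-25922, S. aureus ATCC-25923, P. aeruginosa ATCC-27853 and C. albicans.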

Test [3] concerns Escherichia coli. The test is described as follows: Antimicrobial activity against Escherichia coli ATCC […] after 24 hrs by broth dilution method. The test is classed as functional. The procedure, abridged: as §1
The test system of test [4] is Staphylococcus aureus. The test is described as follows: Antimicrobial activity against Staphylococcus aureus ATCC 25923 after 24 hrs by disk diffusion method. In kind it is functional. In a few lines: (§2)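 Zone of inhibition by disc diffusion against E. coli ATCC-25922, S. aureus ATCC-25923, P. aeruginosa ATCC-27853 and recultured Klebsiella pneumoniae.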
In general terms: A growth-free zone around the sample is the usual read-out of agar diffusion tests.

Test [5] relates to Klebsiella pneumoniae. The test can be described thus: Antimicrobial activity against Klebsiella pneumoniae at 100 ug/ml after 24 hrs by broth dilution method. In kind it is functional, organism-based.
Test [6] deals with Candida albicans. The test is described as follows: Antimicrobial activity against Candida albicans after 48 hrs by agar dilution method. In kind it is functional. In a few lines: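 Candida albicans tested by agar dilution, with compounds in DMSO.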
Background: Agar dilution tests growth on a series of plates holding different concentrations.

Test [7] relates to Escherichia coli. The test is described as follows: Antimicrobial activity against Escherichia coli ATCC […] after 24 hrs by disk diffusion method. In kind it is functional. In a few lines:
as §2

In test [8] the test system is Candida albicans. The test can be described thus: Antimicrobial activity against Candida albicans after 48 hrs by broth dilution method. In kind it is functional. In a few lines: as §1
The subject of test [9] is Klebsiella pneumoniae. The test is described as follows: Antimicrobial activity against Klebsiella pneumoniae after 24 hrs by broth dilution method.
Test [10] deals with Pseudomonas aeruginosa. The test can be described thus: Antimicrobial activity against Pseudomonas aeruginosa ATCC 27853 after 24 hrs by broth dilution method. In kind it is functional. Conditions: ATCC 27853, 24 h. The procedure, abridged: as §1
Test [11] relates to Klebsiella pneumoniae. The test is described as follows: Antimicrobial activity against Klebsiella pneumoniae after 24 hrs by disk diffusion method. In kind it is functional. The procedure, abridged: as §2
Test [12] relates to Pseudomonas aeruginosa. The test can be described thus: Antimicrobial activity against Pseudomonas aeruginosa ATCC 27853 after 24 hrs by disk diffusion method. In kind it is functional. In a few lines:
as §2

For `COc1ccc(/C=C/C(=O)c2ccc(Cl)[nH]2)cc1`, the result in the test on Pseudomonas aeruginosa [1] and in the test with Klebsiella pneumoniae [5] was inactive. In addition, the figures for the MIC with Staphylococcus aureus [2], with Escherichia coli [3] and with Candida albicans [8] were 25 µg/mL (≈ 95.5 µM), 50 µg/mL (≈ 191 µM) and 100 µg/mL (≈ 382 µM), respectively. Besides, the “diameter of the inhibition zone (DIZ)” value is reported as 17 mm with Staphylococcus aureus [4], 14 mm in the test with Candida albicans [6] and 10 mm in the test with Escherichia coli [7].

With `O=C(O)c1cn(C2CC2)c2cc(N3CCNCC3)c(F)cc2c1=O` [CIPROFLOXACIN], the MIC was determined as 1.56 µg/mL (≈ 4.71 µM) against Klebsiella pneumoniae [9], 1.56 µg/mL (≈ 4.71 µM) against Staphylococcus aureus [2], 1.06 µg/mL (≈ 3.2 µM) in the test on Escherichia coli [3] and 3.12 µg/mL (≈ 9.43 µM) with Pseudomonas aeruginosa [10]. Further, the diameter of the inhibition zone (DIZ) in the test with Staphylococcus aureus [4] (Staphylococcus aureus, ATCC 25923, 24 h) turned out to be 20 mm. Moreover, the Zone of inhibition in the test with Klebsiella pneumoniae [11] (Klebsiella pneumoniae, 24 h) came out at 26 mm; with Escherichia coli [7] (Escherichia coli, ATCC 2522, 24 h) it was 25 mm.

Turning to `O=C(N/N=C/c1ccco1)c1cc(Cl)c(Cl)[nH]1`, the MIC against Staphylococcus aureus [2] stood at 1.56 µg/mL (≈ 5.73 µM); against Escherichia coli [3] it was 3.12 µg/mL (≈ 11.5 µM); with Pseudomonas aeruginosa [10], 25 µg/mL (≈ 91.9 µM); in the test on Candida albicans [8], 12.5 µg/mL (≈ 45.9 µM). In addition, the “diameter of the inhibition zone (DIZ)” value with Staphylococcus aureus [4] worked out at 26 mm; with Klebsiella pneumoniae [11], 20 mm; with Pseudomonas aeruginosa [12] it was 24 mm; in the test with Candida albicans [6], 23 mm; in the test on Escherichia coli [7], 24 mm.

For `O=C(/C=C/c1ccco1)c1ccc(Cl)[nH]1`, the result in the test on Pseudomonas aeruginosa [1] and with Klebsiella pneumoniae [5] was inactive. Besides, the values for the MIC in the test on Staphylococcus aureus [2], against Escherichia coli [3] and in the test on Candida albicans [8] were 25 µg/mL (≈ 113 µM), 12.5 µg/mL (≈ 56.4 µM) and 100 µg/mL (≈ 451 µM), respectively. In addition, the results for the “diameter of the inhibition zone (DIZ)” value in the test with Staphylococcus aureus [4], in the test on Candida albicans [6] and with Escherichia coli [7] were 15 mm, 10 mm and 16 mm, respectively.

For the molecule `CN(C)c1ccc(/C=N/NC(=O)c2cc(Cl)c(Cl)[nH]2)cc1`, the MIC with Staphylococcus aureus [2] worked out at 12.5 µg/mL (≈ 38.4 µM); with Escherichia coli [3], 6.25 µg/mL (≈ 19.2 µM); in the test on Pseudomonas aeruginosa [10] it was 25 µg/mL (≈ 76.9 µM); in the test on Candida albicans [8], 12.5 µg/mL (≈ 38.4 µM). Also, the “diameter of the inhibition zone (DIZ)” value with Staphylococcus aureus [4] turned out to be 15 mm; with Klebsiella pneumoniae [11], 12 mm; with Pseudomonas aeruginosa [12] it was 15 mm; in the test on Candida albicans [6], 22 mm; in the test on Escherichia coli [7], 22 mm.

Consider `O=C(N/N=C/c1ccc(Cl)cc1)c1cc(Cl)c(Cl)[nH]1`, for which the MIC with Staphylococcus aureus [2] turned out to be 1.56 µg/mL (≈ 4.93 µM); against Escherichia coli [3] it was 3.12 µg/mL (≈ 9.87 µM); with Pseudomonas aeruginosa [10], 25 µg/mL (≈ 79 µM); in the test on Candida albicans [8], 12.5 µg/mL (≈ 39.5 µM). For the same molecule, the “diameter of the inhibition zone (DIZ)” value with Staphylococcus aureus [4] is 24 mm; in the test with Klebsiella pneumoniae [11] it was 20 mm; in the test with Pseudomonas aeruginosa [12], 16 mm; with Candida albicans [6], 20 mm; with Escherichia coli [7], 22 mm.

Consider `COc1ccc(OC)c(/C=C/C(=O)c2cc(Cl)c(Cl)[nH]2)c1`, for which the MIC was 6.25 µg/mL (≈ 19.2 µM) against Staphylococcus aureus [2], 6.25 µg/mL (≈ 19.2 µM) against Escherichia coli [3], 100 µg/mL (≈ 307 µM) in the test on Pseudomonas aeruginosa [10] and 50 µg/mL (≈ 153 µM) against Candida albicans [8]. Moreover, the “diameter of the inhibition zone (DIZ)” value with Staphylococcus aureus [4] is 22 mm; in the test with Klebsiella pneumoniae [11], 16 mm; with Pseudomonas aeruginosa [12], 15 mm; in the test with Candida albicans [6], 15 mm; in the test on Escherichia coli [7], 20 mm.

As to `O=C(/C=C/c1ccc(Cl)cc1)c1cc(Cl)c(Cl)[nH]1`, the MIC against Staphylococcus aureus [2] is 3.12 µg/mL (≈ 10.4 µM); in the test on Escherichia coli [3] it was 6.25 µg/mL (≈ 20.8 µM); in the test with Pseudomonas aeruginosa [10], 25 µg/mL (≈ 83.2 µM); with Candida albicans [8] it was 50 µg/mL (≈ 166 µM). The “diameter of the inhibition zone (DIZ)” value was found to be 25 mm in the test with Staphylococcus aureus [4]; 17 mm in the test on Klebsiella pneumoniae [11]; 16 mm in the test with Pseudomonas aeruginosa [12]; 14 mm in the test with Candida albicans [6]; 16 mm with Escherichia coli [7].

On to `O=C(/C=C/c1ccco1)c1cc(Cl)c(Cl)[nH]1`, for which the MIC worked out at 1.56 µg/mL (≈ 6.09 µM) against Staphylococcus aureus [2], 3.12 µg/mL (≈ 12.2 µM) with Escherichia coli [3], 25 µg/mL (≈ 97.6 µM) in the test on Pseudomonas aeruginosa [10] and 50 µg/mL (≈ 195 µM) against Candida albicans [8]. Further, the “diameter of the inhibition zone (DIZ)” value with Staphylococcus aureus [4] came out at 25 mm; with Klebsiella pneumoniae [11], 15 mm; in the test on Pseudomonas aeruginosa [12] it was 17 mm; in the test on Candida albicans [6], 14 mm; with Escherichia coli [7], 21 mm.

With `COc1ccc(/C=C/C(=O)c2cc(Cl)c(Cl)[nH]2)cc1`, the MIC with Staphylococcus aureus [2] was 12.5 µg/mL (≈ 42.2 µM); against Escherichia coli [3] it was 12.5 µg/mL (≈ 42.2 µM); against Pseudomonas aeruginosa [10] it was 100 µg/mL (≈ 338 µM); with Candida albicans [8] it was 50 µg/mL (≈ 169 µM). The “diameter of the inhibition zone (DIZ)” value with Staphylococcus aureus [4] is 20 mm; in the test with Klebsiella pneumoniae [11], 18 mm; with Pseudomonas aeruginosa [12] it was 17 mm; in the test with Candida albicans [6] it was 12 mm; in the test with Escherichia coli [7], 13 mm.

Regarding `O=C(N/N=C/c1ccccc1O)c1cc(Cl)c(Cl)[nH]1`, the MIC in the test on Staphylococcus aureus [2] came out at 1.56 µg/mL (≈ 5.23 µM); with Escherichia coli [3], 3.12 µg/mL (≈ 10.5 µM); in the test with Pseudomonas aeruginosa [10], 50 µg/mL (≈ 168 µM); against Candida albicans [8], 12.5 µg/mL (≈ 41.9 µM). The “diameter of the inhibition zone (DIZ)” value came to 22 mm with Staphylococcus aureus [4]; 19 mm with Klebsiella pneumoniae [11]; 18 mm with Pseudomonas aeruginosa [12]; 16 mm in the test with Candida albicans [6]; 18 mm with Escherichia coli [7].

`COc1ccc(/C=N/NC(=O)c2cc(Cl)c(Cl)[nH]2)cc1`: the MIC worked out at 6.25 µg/mL (≈ 20 µM) against Staphylococcus aureus [2], 12.5 µg/mL (≈ 40 µM) in the test on Escherichia coli [3], 25 µg/mL (≈ 80.1 µM) with Pseudomonas aeruginosa [10] and 12.5 µg/mL (≈ 40 µM) in the test with Candida albicans [8]. Besides, the “diameter of the inhibition zone (DIZ)” value with Staphylococcus aureus [4] is given as 20 mm; with Klebsiella pneumoniae [11], 16 mm; in the test with Pseudomonas aeruginosa [12], 20 mm; in the test on Candida albicans [6], 24 mm; in the test on Escherichia coli [7], 19 mm.

Consider `O=C(N/N=C/c1ccccc1)c1cc(Cl)c(Cl)[nH]1`, for which the MIC against Staphylococcus aureus [2] is 3.12 µg/mL (≈ 11.1 µM); with Escherichia coli [3] it was 12.5 µg/mL (≈ 44.3 µM); with Pseudomonas aeruginosa [10] it was 50 µg/mL (≈ 177 µM); against Candida albicans [8] it was 12.5 µg/mL (≈ 44.3 µM). The “diameter of the inhibition zone (DIZ)” value in the test on Staphylococcus aureus [4] amounted to 16 mm; in the test on Klebsiella pneumoniae [11], 17 mm; in the test with Pseudomonas aeruginosa [12], 18 mm; with Candida albicans [6], 23 mm; in the test with Escherichia coli [7], 11 mm.

Consider `COc1ccc(/C=C/C(=O)c2ccc(Cl)[nH]2)cc1OC`, for which the outcome with Pseudomonas aeruginosa [1] and with Klebsiella pneumoniae [5] was inactive. Besides, the results for the MIC in the test with Staphylococcus aureus [2], against Escherichia coli [3] and in the test on Candida albicans [8] were 25 µg/mL (≈ 85.7 µM), 25 µg/mL (≈ 85.7 µM) and 100 µg/mL (≈ 343 µM), respectively. Also, the “diameter of the inhibition zone (DIZ)” value is reported as 13 mm in the test with Staphylococcus aureus [4], 14 mm with Candida albicans [6] and 13 mm in the test on Escherichia coli [7].

The MIC is the smallest concentration in the dilution series that meets the test's criterion for growth inhibition. A low value points to inhibition by little substance.
